Measured values from ChEMBL document CHEMBL1143397 (J Med Chem, 2009).
Calls of active or inactive are those of the source. The rule behind the calls is not given here.

Tests used:
[1] = target: T1, Melatonin receptor type 1B (Homo sapiens, UniProt P49286); assay: Displacement of 2-[125I]iodomelatonin from human MT2 receptor expressed in CHO cells; assay type: cell-based
T1 sequence (P49286 whole entry): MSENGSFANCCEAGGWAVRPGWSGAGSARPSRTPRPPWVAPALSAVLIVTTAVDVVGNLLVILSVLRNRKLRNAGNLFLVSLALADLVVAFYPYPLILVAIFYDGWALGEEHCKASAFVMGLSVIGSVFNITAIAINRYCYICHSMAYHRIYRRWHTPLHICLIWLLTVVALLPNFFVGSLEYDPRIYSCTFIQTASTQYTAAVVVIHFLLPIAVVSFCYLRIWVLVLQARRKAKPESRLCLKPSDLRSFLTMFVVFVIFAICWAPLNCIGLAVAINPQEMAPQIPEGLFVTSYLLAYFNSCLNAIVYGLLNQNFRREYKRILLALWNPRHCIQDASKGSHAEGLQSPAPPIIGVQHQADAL

[2] = target: T2, Melatonin receptor type 1A (Homo sapiens, UniProt P48039); assay: Displacement of 2-[125I]iodomelatonin from human MT1 receptor expressed in CHO cells; assay type: cell-based
T2 sequence (P48039 whole entry): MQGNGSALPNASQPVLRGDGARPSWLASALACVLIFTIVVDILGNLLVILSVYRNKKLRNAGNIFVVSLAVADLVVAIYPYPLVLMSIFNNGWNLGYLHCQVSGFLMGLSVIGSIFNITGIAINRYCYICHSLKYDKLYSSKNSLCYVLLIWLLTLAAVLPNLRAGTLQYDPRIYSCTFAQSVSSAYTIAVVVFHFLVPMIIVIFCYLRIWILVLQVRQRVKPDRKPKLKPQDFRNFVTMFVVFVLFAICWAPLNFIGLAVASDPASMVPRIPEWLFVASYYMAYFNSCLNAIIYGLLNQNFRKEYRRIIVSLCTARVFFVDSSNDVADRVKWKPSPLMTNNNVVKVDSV

[3] = target: T2, Melatonin receptor type 1A; assay: Antagonist activity at human MT1 receptor expressed in CHO cells assessed as inhibition of forskolin-stimulated cAMP formation; assay type: functional, cell-based
Procedure, shortened: (§1)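 In stable human MT1- or MT2-CHO cells replated in 24-well plates, cells were given 20 min at 37 °C in serum-free medium with 30 µM rolipram and 100 µM forskolin, plus a test compound concentration series within 10-14 to 10^-4 M. Rolipram alone gave basal and rolipram plus forskolin gave maximal accumulation. cAMP was read by EIA kit.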

[4] = target: T3, Melatonin receptor type 1B (Homo sapiens) (UniProt P49286); assay: Activity at human MT2 receptor expressed in CHO cells assessed as inhibition of forskolin-stimulated cAMP formation at >10 nM; assay type: functional, cell-based; procedure, shortened: as §1
T3 sequence (whole entry): T1 sequence (P49286 whole entry)

[5] = organism: Homo sapiens; assay: Selectivity ratio of Ki for human MT1 receptor to Ki for human MT2 receptor
Procedure, shortened: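 Whole-cell competition binding used lifted human MT1- or MT2-CHO cells with 80-100 pM 2-[125I]iodomelatonin and test compound (1 pM to 1 µM), 1 h at 25 °C, stopped with cold 50 mM Tris-HCl pH 7.4. Ki came from IC50 by Cheng-Prusoff, mean of three determinations. The ratio is Ki MT1 / Ki MT2.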

[6] = target: T3, Melatonin receptor type 1B (Homo sapiens); assay: Antagonist activity at human MT2 receptor expressed in CHO cells assessed as inhibition of forskolin-stimulated cAMP formation; assay type: functional, cell-based; procedure, shortened: as §1
[7] = target: T2, Melatonin receptor type 1A; assay: Activity at low-affinity binding site of human MT1 receptor expressed in CHO cells assessed as increase in potency of melatonin to inhibit forskolin-induced cAMP accumulation at 10 to 100 nM; assay type: functional, cell-based
[8] = target: T2, Melatonin receptor type 1A; assay: Activity at high-affinity binding site of human MT1 receptor expressed in CHO cells assessed as decrease in potency of melatonin to inhibit forskolin-induced cAMP accumulation at 10 to 100 nM
[9] = target: T3, Melatonin receptor type 1B (Homo sapiens); assay: Activity at human MT2 receptor expressed in CHO cells assessed as increase in potency of melatonin to inhibit forskolin-induced cAMP accumulation at 10 nM; assay type: functional, cell-based
[10] = target: T3, Melatonin receptor type 1B (Homo sapiens); assay: Activity at human MT2 receptor expressed in CHO cells assessed as increase in potency of melatonin to inhibit forskolin-induced cAMP accumulation at 100 nM; assay type: functional, cell-based

In the case of `COc1ccc2[nH]c(CN3CCc4cc(Br)ccc43)c(CCNC(C)=O)c2c1`, the Ki ([1]; read-out: Ki) is reported as 30 nM and the Ki ([2]; read-out: Ki) is reported as 85 nM.
`COc1ccc2[nH]c(CN3CCc4ccccc43)c(CCNC(=O)C3CCC3)c2c1` was tested, and the Ki ([1]; read-out: Ki) was 148 nM, the Ki ([1]; read-out: pKi (converted)) was 0.001 nM and the Activity [3] was “Active”. For the same compound, the Ki ([2]; read-out: Ki) was 1400 nM and the Activity [4] was “Active”.
`COc1ccc2[nH]c(CN3CCCC3)c(CCNC(C)=O)c2c1` showed a Ki ([1]; read-out: Ki) of 25 nM and a Ki ([2]; read-out: Ki) of 121 nM.
`CCC(=O)NC1Cc2ccccc2C(c2ccccc2)C1` (stereo not drawn) showed a Ki ([1]; read-out: Ki) of 0.46 nM and a Ki ([2]; read-out: Ki) of 59 nM.
`COc1cccc(C(CCNC(C)=O)c2ccc3ccccc3c2)c1` (stereo not drawn) gave a Ki ([1]; read-out: Ki) of 0.11 nM and a Ki ([2]; read-out: Ki) of 132 nM.
With `COc1ccc2c(c1)[C@@H](CCNC(=O)C1CCC1)C[C@@H](c1ccccc1)C2` the Ki ([1]; read-out: Ki) was 0.9 nM and the Ki ([2]; read-out: Ki) was 797 nM.
In the case of `CCC(=O)NCc1cc2c(OC)cccc2n1Cc1ccc(Cl)cc1`, the Ki ([1]; read-out: Ki) is reported as 9 nM.
`COc1cccc(/C(=C/CNC(C)=O)c2ccccc2)c1` showed a Ki ([1]; read-out: Ki) of 2.5 nM and a Ki ([2]; read-out: Ki) of 230 nM.
In the case of `COc1cccc(Cc2oc3ccc(OC)cc3c2CCNC(C)=O)c1`, the Ki ([1]; read-out: Ki) is reported as 0.25 nM and the Ki ([2]; read-out: Ki) is reported as 27 nM.
In the case of `COc1ccc2c(c1)CCN2Cc1[nH]c2ccc(OC)cc2c1CCNC(C)=O`, the Ki ([1]; read-out: Ki) is reported as 7.1 nM and the Ki ([2]; read-out: Ki) is reported as 5.8 nM.
`COc1ccc2[nH]c(CN3CCc4cc(C)ccc43)c(CCNC(C)=O)c2c1` showed a Ki ([1]; read-out: Ki) of 15 nM and a Ki ([2]; read-out: Ki) of 41 nM.
`COc1ccc2[nH]c(CN3c4ccccc4CC3C)c(CCNC(C)=O)c2c1` (stereo not drawn) was tested, and the Ratio Ki [5] was 11, the Ki ([1]; read-out: Ki) was 14 nM and the Ki ([2]; read-out: Ki) was 148 nM.
For `COc1ccc2[nH]c(CN3CCc4ccccc43)c(CCNC(C)=O)c2c1`, the Activity [6] was “Active”, the Activity [7] was “Active” and the Ratio Ki [5] was 91. For the same compound, the Activity [8] was “Active”, the Activity [9] was “Active” and the Ki ([1]; read-out: Ki) was 1.1 nM. For the same compound, the Ki ([1]; read-out: pKi (converted)) was 1.17 nM, the Activity [3] was “Active” and the Activity [10] was “Active”. For the same compound, the Ki ([2]; read-out: Ki) was 101 nM and the Ki ([2]; read-out: pKi (converted)) was 115 nM.
`COc1ccc2[nH]c(CN3CCc4ccc([N+](=O)[O-])cc43)c(CCNC(C)=O)c2c1` showed a Ki ([1]; read-out: Ki) of 26.5 nM, a Ki ([2]; read-out: Ki) of 302 nM and a Ki ([2]; read-out: pKi (converted)) of 309 nM.
In the case of `COc1ccc2[nH]c(CN3CCc4ccc(N)cc43)c(CCNC(C)=O)c2c1`, the Ki ([1]; read-out: Ki) is reported as 118 nM and the Ki ([2]; read-out: Ki) is reported as 108 nM.
In the case of `CCCC(=O)NCCc1c(CN2c3ccccc3CC2C)[nH]c2ccc(OC)cc12` (stereo not drawn), the Ratio Ki [5] is reported as 5, the Ki ([1]; read-out: Ki) is reported as 8 nM and the Ki ([2]; read-out: Ki) is reported as 41 nM.
Compound `COc1ccc2c(c1)CC1Cn3c(c(CCNC(C)=O)c4cc(OC)ccc43)CN21` (stereo not drawn) has a Ki ([2]; read-out: pKi (converted)) of 1780 nM.
Work on `COc1ccc2c(c1)c(CCNC(C)=O)c1n2CC2Cc3ccccc3N2C1` (stereo not drawn) yielded a Ki ([1]; read-out: pKi (converted)) of 60.3 nM and a Ki ([2]; read-out: pKi (converted)) of 302 nM.
For `CCC(=O)NCC1Cc2ccccc2Cc2ccc(OC)cc21` (stereo not drawn), the Ki ([1]; read-out: Ki) was 0.16 nM and the Ki ([2]; read-out: Ki) was 1.4 nM.
For `CCC(=O)NCCc1c(CN2CCc3ccccc32)[nH]c2ccc(OC)cc12`, the Ki ([1]; read-out: Ki) was 14.5 nM and the Ki ([2]; read-out: Ki) was 38 nM.
